Measured values from ChEMBL document CHEMBL1667730, “Antibacterial and anti-inflammatory activities of 4-hydroxycordoin: potential therapeutic benefits” (J Nat Prod, 2011).
Converted amounts (≈) assume the structure as drawn. The source made the active and inactive calls. No cut-off for these calls is given here.

Experiments:
[1] = tested on: Fusobacterium nucleatum; test: Antibacterial activity against Fusobacterium nucleatum ATCC 25586 after 24 hrs; format: functional
In short: (§1)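 Broth microdilution in THB-HK: 24 h cultures diluted to OD655 0.2, mixed 1:1 with compound (0–40 µg/mL, twofold steps from 0.63), 24 h at 37 °C anaerobic (N2-H2-CO2 80:10:10); growth by OD655 relative to untreated. MIC = lowest concentration with no growth; MBC from no-growth wells plated on THB-HK agar, 5 days anaerobic. Triplicate, two independent experiments.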

[2] = tested on: Porphyromonas gingivalis; test: Antibacterial activity against 14C-labeled Porphyromonas gingivalis ATCC 33277 assessed as inhibition of adhesion to human GMSM-K cells after 30 mins by scintillation counting; format: functional, cell-based
In short: (§2)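 14C-amino acid-labelled (20 µCi/mL, 16 h, anaerobic) mid-log P. gingivalis washed in PBS pH 7.2, suspended to OD655 0.8 in prereduced PBS; mixed with compound (final 0, 0.2, 1, 5 µg/mL) and added to confluent GMSM-K monolayers for 30 min at 37 °C; unbound cells washed off, bound bacteria released with 0.5 M NaOH, scintillation counted. Triplicate, three independent assays, mean ± SD.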

[3] = tested on: U-937; test: Antiinflammatory activity in human U937 cells assessed as inhibition of LPS-induced IL1-beta production at 5 ug/ml treated 2 hrs before LPS challenge measured after 24 hrs by ELISA; format: functional
In short: (§3)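 PMA-differentiated U937 macrophages (10 ng/mL PMA 48 h, then 24 h rest) at 1 × 10^6 cells/mL in RPMI with 1% FBS; compound (0, 0.2, 1, 5 µg/mL) for 2 h, then A. actinomycetemcomitans ATCC 29522 LPS (1 µg/mL final) for 24 h, 37 °C 5% CO2. Supernatant cytokines and MMP-9 by ELISA (A450, 550 correction). Triplicate, two experiments, t test.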

[4] = tested on: U-937; test: Antiinflammatory activity in human U937 cells assessed as inhibition of LPS-induced PGE2 production at 5 ug/ml treated 2 hrs before LPS challenge measured after 24 hrs; format: functional, cell-based
[5] = Cytotoxicity against human GMSM-K cells assessed as reduction of cell viability at up to 50 ug/ml after 2 hrs by MTT assay; format: cell-based
In short: (§4)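 MTT colorimetric viability assay on GMSM-K epithelial cells and PMA-differentiated U937 macrophages after 2 h exposure to compound at up to 50 µg/mL.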

[6] = tested on: U-937; test: Antiinflammatory activity in human U937 cells assessed as inhibition of CCL5 production at 5 ug/ml after 24 hrs by ELISA; format: functional, cell-based; in short: as §3
[7] = tested on: U-937; test: Antiinflammatory activity in human U937 cells assessed as inhibition of LPS-induced CCL5 production at 5 ug/ml treated 2 hrs before LPS challenge measured after 24 hrs by ELISA; format: functional; in short: as §3
[8] = tested on: U-937; test: Antiinflammatory activity in human U937 cells assessed as inhibition of LPS-induced TNFalpha production at 5 ug/ml treated 2 hrs before LPS challenge measured after 24 hrs by ELISA; format: functional; in short: as §3
[9] = tested on: Porphyromonas gingivalis; test: Antibacterial activity against 14C-labeled Porphyromonas gingivalis ATCC 33277 assessed as inhibition of adhesion to human GMSM-K cells at 0.2 ug/ml after 30 mins by scintillation counting; format: functional, cell-based; in short: as §2
[10] = tested on: Porphyromonas gingivalis; test: Antibacterial activity against Porphyromonas gingivalis ATCC 33277 after 24 hrs; format: functional; in short: as §1
[11] = tested on: U-937; test: Antiinflammatory activity in human U937 cells assessed as inhibition of IL1-beta production at 5 ug/ml after 24 hrs by ELISA; format: functional, cell-based; in short: as §3
[12] = tested on: U-937; test: Antiinflammatory activity in human U937 cells assessed as inhibition of LPS-induced AP-1 activation at 5 ug/ml treated 1 hrs before LPS challenge measured after 1 hr; format: functional, cell-based
In short: (§5)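 PMA-differentiated U937 macrophages given compound at 5 µg/mL for 1 h, then A. actinomycetemcomitans LPS at 1 µg/mL for 1 h, 37 °C 5% CO2. Whole-cell extracts adjusted to 1 mg/mL protein; NF-κB p65 and AP-1 activation measured by Trans-AM kits. Unstimulated and compound-free controls included; triplicate, three independent experiments.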

[13] = tested on: U-937; test: Antiinflammatory activity in human U937 cells assessed as inhibition of IL-8 production at 5 ug/ml after 24 hrs by ELISA; format: functional, cell-based; in short: as §3
[14] = tested on: Porphyromonas gingivalis; test: Antibacterial activity against 14C-labeled Porphyromonas gingivalis ATCC 33277 assessed as inhibition of adhesion to human GMSM-K cells at 5 ug/ml after 30 mins by scintillation counting relative to control; format: functional; conditions: ATCC 33277, GMSM-K, 0.5 h; in short: as §2
[15] = tested on: U-937; test: Antiinflammatory activity in human U937 cells assessed as inhibition of LPS-induced MMP9 production at 5 ug/ml treated 2 hrs before LPS challenge measured after 24 hrs by ELISA; format: functional, cell-based; in short: as §3
[16] = tested on: U-937; test: Antiinflammatory activity in human U937 cells assessed as inhibition of LPS-induced IL-8 production at 5 ug/ml treated 2 hrs before LPS challenge measured after 24 hrs by ELISA; format: functional; in short: as §3
[17] = tested on: U-937; test: Antiinflammatory activity in human U937 cells assessed as inhibition of TNFalpha production at 5 ug/ml after 24 hrs by ELISA; format: functional, cell-based; in short: as §3
[18] = tested on: Prevotella intermedia; test: Antibacterial activity against Prevotella intermedia ATCC 25611 assessed as reduction of bacterial growth at 1.25 ug/ml after 24 hrs; format: functional; parameters: scale not given: the % may be the effect or the level left; in short: as §1
[19] = tested on: Porphyromonas gingivalis; test: Antibacterial activity against 14C-labeled Porphyromonas gingivalis ATCC 33277 assessed as inhibition of adhesion to human GMSM-K cells at 1 ug/ml after 30 mins by scintillation counting relative to control; format: functional; conditions: ATCC 33277, GMSM-K, 0.5 h; in short: as §2
[20] = tested on: U-937; test: Antiinflammatory activity in human U937 cells assessed as inhibition of LPS-induced IL-6 production at 5 ug/ml treated 2 hrs before LPS challenge measured after 24 hrs by ELISA; format: functional; in short: as §3
[21] = tested on: U-937; test: Antiinflammatory activity in human U937 cells assessed as inhibition of IL-6 production at 5 ug/ml after 24 hrs by ELISA; format: functional, cell-based; in short: as §3
[22] = tested on: U-937; test: Antiinflammatory activity in human U937 cells assessed as inhibition of LPS-induced MMP9 production at 1 ug/ml treated 2 hrs before LPS challenge measured after 24 hrs by ELISA; format: functional, cell-based; in short: as §3
[23] = tested on: Prevotella intermedia; test: Antibacterial activity against Prevotella intermedia ATCC 25611 after 24 hrs; format: functional; in short: as §1
[24] = tested on: U-937; test: Cytotoxicity against human U937 cells assessed as reduction of cell viability at up to 50 ug/ml after 2 hrs by MTT assay; format: cell-based; conditions: u-937, 2 h; in short: as §4
[25] = tested on: U-937; test: Antiinflammatory activity in human U937 cells assessed as inhibition of LPS-induced NF-kappaB p65 activation at 5 ug/ml treated 1 hrs before LPS challenge measured after 1 hr; format: functional, cell-based; in short: as §5
[26] = tested on: U-937; test: Antiinflammatory activity in human U937 cells assessed as inhibition of PGE2 production at 5 ug/ml after 24 hrs; format: functional, cell-based

CC(C)=CCOc1ccc(C(=O)/C=C/c2ccc(O)cc2)c(O)c1
Activity [1]: Dose-dependent effect | MBC ([1]; ATCC 25586, 24 h): > 40 µg/mL | MIC ([1]; ATCC 25586, 24 h): 40 µg/mL (≈ 123 µM) | inhibition [2]: Dose-dependent effect | inhibition at 5 µg/mL [3]: 29% | inhibition [4]: Active | Activity [5]: Non-toxic | inhibition [6]: inactive | inhibition at 5 µg/mL [7]: 67% | inhibition at 5 µg/mL [8]: 23% | inhibition [9]: inactive | Activity [10]: Dose-dependent effect | MBC ([10]; ATCC 33277, 24 h): 10 µg/mL (≈ 30.8 µM) | MIC ([10]; ATCC 33277, 24 h): 5 µg/mL (≈ 15.4 µM) | inhibition [11]: inactive | inhibition [12]: Active | inhibition [13]: inactive | inhibition at 5 µg/mL [14]: 36% | inhibition [15]: Active | inhibition at 5 µg/mL [16]: 38% | inhibition [17]: inactive | Activity [18]: 45% | inhibition at 1 µg/mL [19]: 31% | inhibition at 5 µg/mL [20]: 50% | inhibition [21]: inactive | inhibition [22]: Active | Activity [23]: Dose-dependent effect | MBC ([23]; ATCC 25611, 24 h): 5 µg/mL (≈ 15.4 µM) | MIC ([23]; ATCC 25611, 24 h): 2.5 µg/mL (≈ 7.71 µM) | Activity [24]: Non-toxic | inhibition [25]: Active | inhibition [26]: inactive
